Measured values reported in ChEMBL document CHEMBL6115033, “Discovery of a Pyrazolopyridinone-Based MYC Inhibitor That Selectively Engages Intracellular c-MYC and Disrupts MYC-MAX Heterodimerization” (J Med Chem, 2025).
Activity calls are given as the source filed them. The calls are words filed in the database; no cut-off is given here.

Key:
MDA-MB-231 = experiment: Antiproliferative activity against human MDA-MB-231 cells assessed as cell viability incubated for 96 hrs by MTT assay; assay type: functional, cell-based; conditions: MDA-MB-231, 96 h
Method in brief: (§1)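 Adherent cells (2000/well) attached overnight, then exposed to compounds at 0.14–100 µM for 96 h in DMEM with 10% FBS. MTT at 0.5 mg/mL for 4 h in the dark, formazan dissolved in DMSO, absorbance at 570 nm. Compounds were freshly prepared in DMSO, with DMSO below 1%.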

MDA-MB-468 [1] = experiment: Antiproliferative activity against human MDA-MB-468 cells assessed as cell viability incubated for 96 hrs by MTT assay; assay type: functional, cell-based; conditions: MDA-MB-468, 96 h; method in brief: as §1
MCF7 = experiment: Antiproliferative activity against human MCF7 cells assessed as cell viability incubated for 96 hrs by MTT assay; assay type: functional, cell-based; conditions: MCF7, 96 h; method in brief: as §1
[2] = Antiproliferative activity against human P493-6 cells expressing MYC assessed as inhibition of cell proliferation incubated for 96 hrs by cell titer glo assay; assay type: functional, cell-based; conditions: P493-6, 96 h
Method in brief: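 P493-6 cells (3000/well, RPMI) were seeded overnight at 37 °C, then given compounds at final 0.14–100 µM for 96 h. MYC-off cells were pretreated with 0.1 µg/mL tetracycline for 72 h. Read-out was CellTiter-Glo luminescence after equilibration to room temperature. IC50 was determined in high-MYC and MYC-off cells.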

[3] = Selectivity index, ratio of IC50 for antiproliferative activity against tetracycline-treated human P493-6 cells expressing MYC assessed as inhibition of cell proliferation to IC50 for antiproliferative activity against human P493-6 cells expressing MYC assessed as inhibition of cell proliferation; assay type: functional
Method in brief: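 MYC-off P493-6 cells obtained by 72 h pretreatment with 0.1 µg/mL tetracycline and compared with untreated MYC-high cells. Cells seeded at 3000 per 100 uL, held overnight at 37 °C, then treated at 0.14–100 uM final for 96 h. Viability read by CellTiter-Glo luminescence. IC50 values determined in both states and compared as a selectivity index.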

[4] = molecular target: Myc proto-oncogene protein (Homo sapiens) (UniProt P01106); experiment: Binding affinity to MYC in human P493-6 cells assessed as induction of destabilization at 10 to 50 uM measured for 2 hr by CETSA analysis; assay type: cell-based; conditions: DESTABILISER, dose 10-50 µM
[5] = molecular target: T1, c-Myc/c-Max (Homo sapiens) (UniProt P01106+P61244); experiment: Disruption of MYC-MAX interaction in human MDA-MB-468 cells at 25 uM incubated for 3 to 12 hrs by Western blot analysis; assay type: cell-based; conditions: time 3-12 hrs
Method in brief: (§2)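 Cells were given 25 µM or DMSO for 0, 3, 5 and 12 h. Cytoplasmic and nuclear lysate fractions were pooled. 2 mg protein was immunoprecipitated with MYC antibody overnight, then protein A/G beads for 4 h at 4 °C. Bound MAX was detected by western blot and quantified relative to MYC; MAX input was also measured.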

[6] = molecular target: T1, c-Myc/c-Max (Homo sapiens); experiment: Disruption of MYC-MAX heterodimerization in human P493-6 cells incubated for 12 hrs; assay type: cell-based; method in brief: as §2
[7] = molecular target: T1, c-Myc/c-Max (Homo sapiens); experiment: Disruption of MYC-MAX heterodimerization in human MDA-MB-468 cells incubated for 12 hrs; assay type: cell-based; method in brief: as §2
[8] = molecular target: T1, c-Myc/c-Max (Homo sapiens); experiment: Disruption of MYC-MAX interaction in human MDA-MB-468 cells assessed as reduction in myc level at 25 uM; assay type: cell-based
[9] = molecular target: T1, c-Myc/c-Max (Homo sapiens); experiment: Disruption of MYC-MAX interaction in human P493-6 cells assessed as reduction in myc level at 25 uM; assay type: cell-based
MDA-MB-468 [10] = experiment: Downregulation of CDC25A mRNA expression in human MDA-MB-468 cells at 25 uM incubated for 12 hrs by qRT-PCR analysis; assay type: functional, cell-based
Method in brief: (§3)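 Cells (500,000/well) were cultured with or without 25 µM for the indicated time. Total RNA was extracted with TRIzol and reverse-transcribed. qPCR used SYBR green with target-gene primers, reported as ΔΔCT.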

MDA-MB-468 [11] = experiment: Downregulation of CDC25C mRNA expression in human MDA-MB-468 cells at 25 uM incubated for 12 hrs by qRT-PCR analysis; assay type: functional, cell-based; method in brief: as §3
MDA-MB-468 [12] = experiment: Downregulation of E2F1 mRNA expression in human MDA-MB-468 cells at 25 uM incubated for 12 hrs by qRT-PCR analysis; assay type: functional, cell-based; method in brief: as §3
MDA-MB-468 [13] = experiment: Downregulation of E2F2 mRNA expression in human MDA-MB-468 cells at 25 uM incubated for 12 hrs by qRT-PCR analysis; assay type: functional, cell-based; method in brief: as §3
P493-6 [14] = experiment: Downregulation of CCNA2 mRNA expression in human P493-6 cells at 25 uM incubated for 12 hrs by qRT-PCR analysis; assay type: functional, cell-based; method in brief: as §3
P493-6 [15] = experiment: Downregulation of CDK1 mRNA expression in human P493-6 cells at 25 uM incubated for 12 hrs by qRT-PCR analysis; assay type: functional, cell-based; method in brief: as §3
P493-6 [16] = experiment: Downregulation of CDC25C mRNA expression in human P493-6 cells at 25 uM incubated for 12 hrs by qRT-PCR analysis; assay type: functional, cell-based; method in brief: as §3
MDA-MB-468 [17] = experiment: Downregulation of CDK1 mRNA expression in human MDA-MB-468 cells at 25 uM incubated at 48 hrs by qRT-PCR analysis; assay type: functional, cell-based; method in brief: as §3
MDA-MB-468 [18] = experiment: Downregulation of E2F2 mRNA expression in human MDA-MB-468 cells at 25 uM incubated at 48 hrs by qRT-PCR analysis; assay type: functional, cell-based; method in brief: as §3
MDA-MB-468 [19] = experiment: Downregulation of SKP2 mRNA expression in human MDA-MB-468 cells at 25 uM incubated at 48 hrs by qRT-PCR analysis; assay type: functional, cell-based; method in brief: as §3
[20] = Induction of apoptosis in human P493-6 cells assessed as late apoptotic cells at 25 uM incubated for 24 hrs by Annexin V/PI staining based flow cytometry analysis (reference value: 6.52 %); assay type: functional
[21] = Induction of apoptosis in human P493-6 cells assessed as viable cells at 50 uM incubated for 24 hrs by Annexin V/PI staining based flow cytometry analysis (reference value: 90.8%); assay type: functional; conditions: read-out: Activity
[22] = Induction of apoptosis in human P493-6 cells assessed as necrotic cells at 50 uM incubated for 24 hrs by Annexin V/PI staining based flow cytometry analysis (reference value: 0.11 %); assay type: functional
[23] = Toxicity in mouse implanted with human MDA-MB-468 cells assessed as change in body weight at 10 mg/kg, po; assay type: organism-based; conditions: in vivo
P493-6 [24] = experiment: Induction of apoptosis in human P493-6 cells assessed as effect on PARP level at 50 uM incubated for 24 hrs
P493-6 [25] = experiment: Induction of apoptosis in human P493-6 cells assessed as effect on caspase-3 level at 50 uM incubated for 24 hrs
P493-6 [26] = experiment: Induction of apoptosis in human P493-6 cells assessed as effect on cleaved PARP level at 50 uM incubated for 24 hrs
MDA-MB-468 [27] = experiment: Induction of apoptosis in human MDA-MB-468 cells assessed as effect on cleaved PARP level at 50 uM incubated for 24 hrs

T1 sequence (P01106 whole entry): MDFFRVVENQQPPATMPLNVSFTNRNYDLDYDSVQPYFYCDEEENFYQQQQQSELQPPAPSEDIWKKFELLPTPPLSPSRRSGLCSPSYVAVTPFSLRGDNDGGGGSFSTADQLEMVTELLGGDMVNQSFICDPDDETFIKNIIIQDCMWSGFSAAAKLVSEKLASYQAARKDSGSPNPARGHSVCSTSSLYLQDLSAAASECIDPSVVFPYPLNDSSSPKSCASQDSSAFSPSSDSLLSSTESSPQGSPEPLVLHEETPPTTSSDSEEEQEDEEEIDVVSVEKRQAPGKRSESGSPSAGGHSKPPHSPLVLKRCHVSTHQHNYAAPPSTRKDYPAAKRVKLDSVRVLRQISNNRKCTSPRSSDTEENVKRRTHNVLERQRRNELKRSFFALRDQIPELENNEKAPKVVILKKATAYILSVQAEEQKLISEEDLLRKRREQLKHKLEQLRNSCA
T1 sequence (P61244 2-160 partner limits assumed): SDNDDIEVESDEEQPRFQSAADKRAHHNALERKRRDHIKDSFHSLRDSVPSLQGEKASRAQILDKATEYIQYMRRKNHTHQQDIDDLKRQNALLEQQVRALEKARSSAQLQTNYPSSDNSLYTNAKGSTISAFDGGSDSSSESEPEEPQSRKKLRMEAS
Sequence of Myc proto-oncogene protein (Homo sapiens) (P01106 whole entry): as the sequence (P01106 whole entry) above

N#Cc1cc2c(-c3ccc(Cl)cc3)nn(-c3ccccc3)c2[nH]c1=O
IC50 (MDA-MB-231): 10.6 µM
IC50 (MDA-MB-468 [1]): 13.5 µM
IC50 (MCF7): 39.4 µM
IC50 [2]: 15.2 µM
Ratio IC50 [3]: 3.9
Activity [4]: Active
Activity [5]: Active
Activity [6]: Active
Activity [7]: Active
Activity [8]: Active
Activity [9]: Active
Activity (MDA-MB-468 [10]): Active
Activity (MDA-MB-468 [11]): Active
Activity (MDA-MB-468 [12]): Active
Activity (MDA-MB-468 [13]): Active
Activity (P493-6 [14]): Active
Activity (P493-6 [15]): Active
Activity (P493-6 [16]): Active
Activity (MDA-MB-468 [17]): Active
Activity (MDA-MB-468 [18]): Active
Activity (MDA-MB-468 [19]): Active
Activity [20]: 11.3%
viability at 50 µM [21]: 77.2%
Activity [22]: 0.11%
Activity [23]: Non-toxic
Activity (P493-6 [24]): Active
Activity (P493-6 [25]): Active
Activity (P493-6 [26]): Active
Activity (MDA-MB-468 [27]): Active
